# Measurements pooled from the literature.
# Protocols differ between the studies behind these lines.
# Target: Serine/threonine-protein kinase ULK3 (ULK3, Homo sapiens, UniProt Q6PHR2)
# One construct used (Q6PHR2 1-472): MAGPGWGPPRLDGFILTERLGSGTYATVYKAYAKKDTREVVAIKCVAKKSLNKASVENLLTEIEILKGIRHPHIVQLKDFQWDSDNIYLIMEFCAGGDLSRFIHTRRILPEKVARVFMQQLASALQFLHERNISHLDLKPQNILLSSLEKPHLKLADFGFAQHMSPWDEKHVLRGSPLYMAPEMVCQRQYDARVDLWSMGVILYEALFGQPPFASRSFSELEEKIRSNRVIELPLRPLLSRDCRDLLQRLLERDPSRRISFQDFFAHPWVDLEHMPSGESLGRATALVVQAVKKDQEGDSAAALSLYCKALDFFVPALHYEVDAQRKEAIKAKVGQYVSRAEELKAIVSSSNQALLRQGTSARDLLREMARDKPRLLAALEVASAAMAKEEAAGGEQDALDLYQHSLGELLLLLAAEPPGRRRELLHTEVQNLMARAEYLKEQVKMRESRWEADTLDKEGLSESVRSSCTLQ
Compound,test,conditions,remaining binding [%]
N[C@@H]1CCN(c2nccc(-c3cnn4ncccc34)n2)C1,binding,1 µM,100
Nc1ncc2c(n1)-c1c([nH]c3ccc(C#CC4CC4)cc13)CCCC2,"binding, competition with immobilised ligand",1 µM,86
O=C(NCCCN1CCOCC1)c1ccc(Nc2nccc(-c3cc4ccccc4s3)n2)cc1,"binding, competition with immobilised ligand",1 µM,3.2
O=C(Nc1cccnn1)N1CC(C/C=C/c2cncc(Oc3ccc(C(F)(F)F)cn3)n2)C1,"cell-free assay, competition with immobilised ligand",1 µM,82
Cc1cc(-c2cc(C(F)(F)F)ccc2O[C@H]2C[C@@]2(CNS(=O)(=O)c2ccc([N+](=O)[O-])cc2)c2ccc(F)cc2F)[nH]n1,"cell-free assay, competition with immobilised ligand",0.3 µM,9.8
C[C@H](c1ccc(F)cc1)N(Cc1cccc(C(=O)O)c1)C(=O)c1cnc2ccccc2c1,"cell-free assay, competition with immobilised ligand",1 µM,82
c1cnn2ncc(-c3ccnc(N4CCC45COC5)n3)c2c1,binding,1 µM,64
c1cncc(-c2cccc(Nc3nccc(NC4CCCCC4)n3)c2)c1,"binding, competition with immobilised ligand",10 µM,44
CS(=O)(=O)NCC[C@H](NC(=O)c1cncc2c1cnn2-c1ccc(F)cc1)c1ccnc(S(C)(=O)=O)c1,"cell-free assay, competition with immobilised ligand",1 µM,100
O=C(c1ccc(Nc2nccc(-c3cc4ccccc4s3)n2)cc1)N1CCC(N2CCCC2)CC1,"binding, competition with immobilised ligand",1 µM,0.4
F[C@@H]1CCN(c2nccc(-c3cnn4ncccc34)n2)C1,binding,1 µM,100
Cc1cnc(Nc2ccc(C(=O)N3CCC(N4CCCC4)CC3)cc2)nc1-c1cc2ccccc2s1,"binding, competition with immobilised ligand",1 µM,0.3
FC(F)(F)Oc1cccc(-c2cnc3ccc(-c4ccncc4)nn23)c1,"binding, competition with immobilised ligand",5 µM,45
CC1CCCN1c1nccc(-c2cnn3ncccc23)n1 (centres unmarked),binding,1 µM,100
Cn1nc(C(=O)NCc2ccc(C(=O)O)cc2)cc1-c1ccc2[nH]ccc2c1,"cell-free assay, competition with immobilised ligand",0.1 µM,99
CN(c1nccc(-c2cnn3ncccc23)n1)C1CC1,binding,1 µM,100
CC(=O)Nc1c(C(C)=O)c(=O)n(C)c2nc(-c3ccc(Cl)cc3Cl)c(-c3ccc(Cl)cc3)cc12,"cell-free assay, competition with immobilised ligand",1 µM,75
CNC(=O)[C@@H]1CC[C@@H](n2c(-c3ccc4cnccc4c3)nc3ccc(C(=O)NCc4cccc(C(N)=O)c4)cc32)C1,"binding, competition with immobilised ligand",1 µM,88
O=C(NCc1ncc(C(F)(F)F)cc1Cl)c1ccc2c(c1)C1(CCS(=O)(=O)CC1)[C@@H](C1CC1)N2S(=O)(=O)c1ccc(F)cc1,"cell-free assay, competition with immobilised ligand",1 µM,69
O=C(Nc1c[nH]nc1C(=O)NC1CCNCC1)c1cc(F)cc(F)c1,"binding, competition with immobilised ligand",1 µM,100
